Read-outs that look alike come from different tables or passages of the source.
What was measured:
[1] = system: patients with R/R AML; conditions: OTX015 monotherapy ref 10; cited from earlier work
[2] = Plasma mivebresib pharmacokinetics; type: in vivo, human
[3] = system: patients with relapsed/refractory AML; test: Safety: treatment‐emergent adverse events and DLTs; type: in vivo, human
In short: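 3 + 3 dose escalation, daily dosing in 28-day cycles. Monotherapy was 1.5, 2.0 or 2.5 mg. TEAEs (first dose to 30 days post-discontinuation) were graded by NCI CTCAE v4.03 in all patients given ≥1 dose.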

[4] = system: DCXR, HEXIM1, CD93, MYC, BCL2, PUMA, BIM gene expression in peripheral blood; type: in vivo, human; conditions: for pharmacodynamic effects (gene modulation) vs dose and drug exposure: peripheral blood, correlation with Cmax, P < .05
In short: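 Whole blood was drawn before and 6 h after the C1D1 monotherapy dose. RNA from it underwent whole-transcriptome sequencing, and marker expression was given as percent change from baseline. Linear regression related C1D1 plasma Cmax to biomarker change.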

[5] = system: relapsed/refractory acute myeloid leukemia; test: Clinical activity: IWG response, bone marrow blast change, PFS, OS; type: in vivo, human
In short: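 Adults (≥18 y) with relapsed/refractory AML got the test compound daily in 28-day cycles at 1.5, 2.0 or 2.5 mg as monotherapy. Response followed revised IWG AML criteria, comparing baseline bone marrow with at least 1 on-treatment marrow sample. Marrow was sampled at screening, C2D1 and as clinically indicated. Patients without a postbaseline sample were not evaluable. PFS and OS were summarised descriptively.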

[6] = system: patients with relapsed/refractory solid tumors; conditions: cited from earlier work
[7] = MIV‐mono n = 19, started MIV‐Ven n = 25
[8] = started arms (mono n = 19, combination n = 25)
[9] = PB, 6 hours after MIV‐mono administration, P < .001

## Cc1sc2c(c1C)C(c1ccc(Cl)cc1)=N[C@@H](CC(=O)Nc1ccc(O)cc1)c1nnc(C)n1-2 [OTX015]
[1]
  rate of diarrhea: 34%
  rate of nausea: 22%
  rate of vomiting: 7%

## CCS(=O)(=O)Nc1ccc(Oc2ccc(F)cc2F)c(-c2cn(C)c(=O)c3[nH]ccc23)c1 [mivebresib]
[2]; AUC0‐24 on C1D8 versus C1D1, daily dosing
  steady‐state accumulation ratio: approximately 2 fold
[2]; dose‐normalized C1D8 Cmax and AUC24 over the studied dosing range
  dose proportionality of PK: approximately dose proportional
[2]; human, plasma, oral
  half-life: 16.4 h
[2]; monotherapy vs combination cohorts
  effect of venetoclax coadministration on mivebresib PK: no effect
[3]; MIV‐mono n = 19
  anemia, grade ≥3 mivebresib‐related TEAE: 26%
  decreased appetite, TEAE frequency: 58%
  decreased appetite, grade ≥3: 11%
  diarrhea, grade ≥3: no grade ≥3
  fatigue, TEAE frequency: 68%
  fatigue, grade ≥3: 21%
  nausea, grade ≥3: 5%
  pneumonia, serious TEAE: 16%
[3]; [7]
  AML progression (AML), serious TEAE: 16%
  decreased appetite, mivebresib‐related TEAE: 42%
  diarrhea, mivebresib‐related TEAE: 42%
  dysgeusia, mivebresib‐related TEAE: 74%
  febrile neutropenia, serious TEAE: 16%
  grade ≥3 mivebresib‐related TEAEs, patients: 68%
  serious adverse events (serious TEAEs regardless of relatedness), patients: 74%
  thrombocytopenia, grade ≥3 mivebresib‐related TEAE: 32%
[3]; first 4 weeks, all dose levels
  dose‐limiting toxicities (DLTs): No DLTs occurred
[3]; [8]
  ALT increased, AE related to mivebresib: 1 (5) No. of Patients (%)
  AST increased, AE related to mivebresib: 0 (0) No. of Patients (%)
  Anemia, AE related to mivebresib: 7 (37) No. of Patients (%)
  Anemia, TEAE: 13 (68) No. of Patients (%)
  Any TEAEs: 19 (100) No. of Patients (%)
  Cough, TEAE: 6 (32) No. of Patients (%)
  Decreased appetite, AE related to mivebresib: 8 (42) No. of Patients (%)
  Decreased appetite, TEAE: 11 (58) No. of Patients (%)
  Diarrhea, AE related to mivebresib: 8 (42) No. of Patients (%)
  Diarrhea, TEAE: 9 (47) No. of Patients (%)
  Dry mouth, AE related to mivebresib: 2 (11) No. of Patients (%)
  Dysgeusia, AE related to mivebresib: 14 (74) No. of Patients (%)
  Dysgeusia, TEAE: 15 (79) No. of Patients (%)
  Dyspnea, TEAE: 6 (32) No. of Patients (%)
  Epistaxis, AE related to mivebresib: 3 (16) No. of Patients (%)
  Epistaxis, TEAE: 4 (21) No. of Patients (%)
  Fatigue, AE related to mivebresib: 7 (37) No. of Patients (%)
  Fatigue, TEAE: 13 (68) No. of Patients (%)
  Febrile neutropenia, AE related to mivebresib: 0 (0) No. of Patients (%)
  Febrile neutropenia, TEAE: 7 (37) No. of Patients (%)
  Headache, AE related to mivebresib: 0 (0) No. of Patients (%)
  Hyperbilirubinemia, TEAE: 6 (32) No. of Patients (%)
  Hypokalemia, TEAE: 3 (16) No. of Patients (%)
  Hypomagnesemia, TEAE: 2 (11) No. of Patients (%)
  Muscular weakness, TEAE: 7 (37) No. of Patients (%)
  Nausea, AE related to mivebresib: 7 (37) No. of Patients (%)
  Nausea, TEAE: 9 (47) No. of Patients (%)
  Neutrophil count decreased, AE related to mivebresib: 2 (11) No. of Patients (%)
  Platelet count decreased, AE related to mivebresib: 2 (11) No. of Patients (%)
  Stomatitis, AE related to mivebresib: 1 (5) No. of Patients (%)
  Thrombocytopenia, AE related to mivebresib: 7 (37) No. of Patients (%)
  Thrombocytopenia, TEAE: 10 (53) No. of Patients (%)
  Vomiting, AE related to mivebresib: 5 (26) No. of Patients (%)
  Vomiting, TEAE: 6 (32) No. of Patients (%)
  WBC count decreased, AE related to mivebresib: 1 (5) No. of Patients (%)
  Weight decreased, AE related to mivebresib: 2 (11) No. of Patients (%)
[3]; whole study, MIV‐mono and MIV‐Ven
  patients with an AE leading to discontinuation: Seventeen
[4]; 6 hours after MIV‐mono, P < .0005, data not shown
  BIM (proapoptotic gene) expression: increased
[4]; 6 hours after MIV‐mono, P < .01, data not shown
  BCL2 (antiapoptotic gene) expression: inhibited
[4]; 6 hours after MIV‐mono, P < .064, data not shown
  PUMA (proapoptotic gene) expression: increased
[4]; [9]
  CD93 expression: decrease
  DCXR gene expression: increase
  HEXIM1 gene expression: increase
[4]; PB, 6 hours after MIV‐mono administration, P < .083
  MYC expression: decrease
[4]
  pharmacodynamic effects (gene modulation) vs dose and drug exposure: proportional to dose and drug exposure
[4]; listed as MIV‐mono
  pharmacodynamic effects (gene modulation) vs dose and drug exposure: dose‐dependent
[5]; 19 patients who received MIV‐mono
  response: CRi: 5%
[5]; MIV‐mono 1.5 mg
  median OS: 15.7 weeks
  median PFS: 7.2 weeks
[5]; MIV‐mono 2.0 mg
  median OS: 22.0 weeks
  median PFS: 13.9 weeks
[5]; MIV‐mono 2.5 mg
  median OS: 12.6 weeks
  median PFS: 10.6 weeks
[5]; MIV‐mono 3 patients, MIV‐Ven 4 patients
  patients with FLT3 and NPM1 co‐occurrence who responded / had a reduction in BM blasts: None
[5]; MIV‐mono group
  response: CRi: 1 patient
[5]; assessable patients: 16 MIV‐mono, 15 only MIV‐Ven
  patients with measurable reduction in BM blasts: 44%
[5]; [8]
  Best IWG response: Aplasia: 0 (0) No. of Patients (%)
  Best IWG response: CR: 0 (0) No. of Patients (%)
  Best IWG response: CRi: 1 (5) No. of Patients (%)
  Best IWG response: MLFS: 0 (0) No. of Patients (%)
  Best IWG response: PR: 0 (0) No. of Patients (%)
  Best IWG response: Resistant disease: 15 (79) No. of Patients (%)
  Best IWG response: Unknown: Not assessable or insufficient data: 3 (16) No. of Patients (%)
[6]
  solid tumor recommended phase 2 dose: 1.5 mg daily

From PMC8360206 (Cancer, 2021)
